Consider 93 compounds from ChEMBL document CHEMBL1130075, “(2-Methyl-5-(methylsulfonyl)benzoyl)guanidine Na+/H+ antiporter inhibitors” (J Med Chem, 1997).

pIC50: −log10 of the molar value.

The assay has as its target Sodium/hydrogen exchanger (Oryctolagus cuniculus, UniProt P23791+P50482+P26432). Briefly: Inhibition of 5-N-(ethyl isopropyl)-amiloride[EIPA]-sensitive Na+ uptake into acidified rabbit erythrocytes. It is filed as functional. The method in brief: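 Rabbit blood (heparinized) red cells, washed, acidified in pH 6.2 KCl buffer with ouabain, 10 min 37 °C; internal pH clamped with 200 μM DIDS and 1 mM acetazolamide, 30 min 37 °C. Uptake 5 min at 37 °C in pH 8.0 buffer with 10 mM NaCl plus ²²Na tracer, 1% DMSO. Triplicates; counts with 10 μM EIPA subtracted; IC50 by nonlinear fit.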
For orientation: IC50 means the concentration that inhibits the measured activity by half. A high value points to lower potency. With `COc1cc(C)c(C(=O)N=C(N)N)cc1S(C)(=O)=O`, the IC50 was 16 nM. The compound `Cc1c(C(=O)N=C(N)N)cc(S(C)(=O)=O)c(Cl)c1Cl` showed an IC50 of 29 nM. This IC50 is about 1.8-fold higher than that of the compound before. Same read-out and setting: under `Cc1cc(N2CCCC2)c(S(C)(=O)=O)cc1C(=O)N=C(N)N` stands 11 nM.

The compound `Cc1cc(Sc2cccc(Cl)c2)c(S(C)(=O)=O)cc1C(=O)N=C(N)N` showed an IC50 of 37 nM.

`Cc1c(C(=O)N=C(N)N)cc(S(C)(=O)=O)c(Cl)c1C` yielded an IC50 of 58 nM. The same measure, in the same setting: to `Cc1cc(-c2ccc(Cl)cc2Cl)c(S(C)(=O)=O)cc1C(=O)N=C(N)N` belongs 42 nM; to `Cc1cc(O)c(S(C)(=O)=O)cc1C(=O)N=C(N)N`, 220 nM. In the case of `Cc1cc(N2CCC(N)CC2)c(S(C)(=O)=O)cc1C(=O)N=C(N)N`, the 50% inhibitory concentration (IC50) is on record as 9.8 nM. In the case of `Cc1cc(Oc2cncc(Cl)c2)c(S(C)(=O)=O)cc1C(=O)N=C(N)N`, the IC50 was found to be 14 nM. The IC50 values of the last two compounds are within 1.5-fold of each other.

Regarding `CCc1cc(Oc2cccnc2)c(S(C)(=O)=O)cc1C(=O)N=C(N)N`, the IC50 came out at 27 nM. Compared with the last compound, the IC50 is about 1.9-fold higher.

`Cc1ccc(C(=O)N=C(N)N)cc1S(C)(=O)=O`: the IC50 was found to be 210 nM. Against the preceding compound, the IC50 is about 7.8-fold higher. On to `Cc1ccc(-c2ccc(C(=O)N=C(N)N)cc2S(C)(=O)=O)cc1`, for which the IC50 turned out to be 100 nM. In turn, `Cc1cc(Nc2ncccn2)c(S(C)(=O)=O)cc1C(=O)N=C(N)N` displayed an IC50 of 8.3 nM.

`Cc1cc(C2CCC2)c(S(C)(=O)=O)cc1C(=O)N=C(N)N` returned an IC50 of 8.2 nM. For the compound `Cc1cc(Oc2ccccc2Cl)c(S(C)(=O)=O)cc1C(=O)N=C(N)N`, the IC50 stood at 14 nM. Same read-out and setting: to `CS(=O)(=O)c1cc(C(=O)N=C(N)N)ccc1C#N` belongs 140 nM. In turn, `CCC(C)c1cc(C)c(C(=O)N=C(N)N)cc1S(C)(=O)=O` (stereo not drawn) displayed an IC50 of 8 nM. This IC50 is about 18-fold lower than that of the compound before.

As to `CS(=O)(=O)c1cc(C(=O)N=C(N)N)c(N)cc1N1CCCC(O)C1` (stereo not drawn), the IC50 worked out at 160 nM.

`Cc1c(C(=O)N=C(N)N)cc(S(C)(=O)=O)cc1-n1cccc1` had an IC50 of 100 nM. `CS(=O)(=O)c1cc(C(=O)N=C(N)N)c(Cl)cc1Oc1cccnc1` had an IC50 of 52 nM. This IC50 is about 1.9-fold lower than that of the compound before. `Cc1cc(-n2cnc3ccccc32)c(S(C)(=O)=O)cc1C(=O)N=C(N)N` registered an IC50 of 100 nM. On to `Cc1cc(Oc2ccc(Cl)cc2)c(S(C)(=O)=O)cc1C(=O)N=C(N)N`, for which the IC50 is 13 nM. Regarding `Cc1cc(Sc2ccncc2)c(S(C)(=O)=O)cc1C(=O)N=C(N)N`, the IC50 is 13 nM. Same read-out and setting: under `Cc1cn(-c2cc(C)c(C(=O)N=C(N)N)cc2S(C)(=O)=O)cn1` stands 28 nM. A word on the pIC50: it is the negative decadic logarithm of the IC50, by convention in mol/L. A high value points to a low IC50. For `Cc1c(C(=O)N=C(N)N)ccc(Cl)c1S(C)(=O)=O`, the pIC50 is 6.89. `CCc1cc(Cl)c(S(C)(=O)=O)cc1C(=O)N=C(N)N` had a half-inhibitory concentration (IC50) of 63 nM. That is a double-digit nanomolar value.

Compound `Cc1cc(Sc2ccccc2Cl)c(S(C)(=O)=O)cc1C(=O)N=C(N)N` returned an IC50 of 14 nM.

`Cc1cc(-c2ccc(Cl)cc2)c(S(C)(=O)=O)cc1C(=O)N=C(N)N` came in with an IC50 of 45 nM. In turn, `Cc1cc(Nc2ccccc2)c(S(C)(=O)=O)cc1C(=O)N=C(N)N` came in with a half-inhibitory concentration (IC50) of 21 nM. This IC50 lies about 2.1-fold lower than the previous one. `CS(=O)(=O)c1cc(C(=O)N=C(N)N)c(F)cc1F` showed an IC50 of 630 nM. On to `Cc1cc(OCc2ccccc2)c(S(C)(=O)=O)cc1C(=O)N=C(N)N`, for which the IC50 worked out at 28 nM. `CS(=O)(=O)c1cc(C(=O)N=C(N)N)ccc1-n1ccc(=O)cc1`: the IC50 was 710 nM. `CCOc1cc(C)c(C(=O)N=C(N)N)cc1S(C)(=O)=O` registered an IC50 of 19 nM. `Cc1ccc(S(C)(=O)=O)cc1C(=O)N=C(N)N`: the IC50 is listed as 150 nM. With `Cc1cc(Cl)c(S(C)(=O)=O)cc1C(=O)N=C(N)N`, the IC50 amounted to 25 nM. For `CSc1cc(C)c(C(=O)N=C(N)N)cc1S(C)(=O)=O`, the IC50 stood at 6 nM.

On to `Cc1cc(OC(C)C)c(S(C)(=O)=O)cc1C(=O)N=C(N)N`, for which the IC50 is 19 nM.

For the compound `Cc1cc(N2CCCCC2)c(S(C)(=O)=O)cc1C(=O)N=C(N)N`, the IC50 is 21 nM. This IC50 and that of the compound before are within 1.5-fold of each other. As for `CCc1cc(OC)c(S(C)(=O)=O)cc1C(=O)N=C(N)N`, the IC50 was 30 nM. This IC50 and that of the compound before are within 1.5-fold of each other. Same read-out and setting: to `CS(=O)(=O)c1cc(C(=O)N=C(N)N)c(Cl)cc1Cl` belongs 140 nM; to `Cc1cc(Oc2cccnc2)c(S(C)(=O)=O)cc1C(=O)N=C(N)N`, 8.8 nM; to `Cc1c(C(=O)N=C(N)N)cc(S(C)(=O)=O)c(Cl)c1[N+](=O)[O-]`, 44 nM. Same read-out and setting: under `CCSc1cc(C)c(C(=O)N=C(N)N)cc1S(C)(=O)=O` stands 5.9 nM. Consider `Cc1cc(OC2CCCCC2)c(S(C)(=O)=O)cc1C(=O)N=C(N)N`, for which the half-maximal inhibitory concentration (IC50) is recorded as 37 nM. This IC50 lies about 6.3-fold higher than the previous one.

In turn, `Cc1cc(-n2cccn2)c(S(C)(=O)=O)cc1C(=O)N=C(N)N` displayed an IC50 of 25 nM. For the compound `CS(=O)(=O)c1cc(C(=O)N=C(N)N)c(Cl)cc1N1CCC(N)CC1`, the IC50 was 20 nM. Turning to `CS(=O)(=O)c1cc(C(=O)N=C(N)N)c(N)cc1N1CCCCC1`, the IC50 was 190 nM. Compared with the last compound, the IC50 is about 9.5-fold higher. `CS(=O)(=O)c1cc(C(=O)N=C(N)N)ccc1Oc1cccnc1` yielded an IC50 of 76 nM. The compound `CS(=O)(=O)c1cc(C(=O)N=C(N)N)ccc1N1CCCC(O)C1` (stereo not drawn) showed an IC50 of 65 nM.

`Cc1cc(OC(C)(C)C)c(S(C)(=O)=O)cc1C(=O)N=C(N)N` gave an IC50 of 9.4 nM. For the compound `COc1ccc(C(=O)N=C(N)N)cc1S(C)(=O)=O`, the half-maximal inhibitory concentration (IC50) turned out to be 270 nM. As for `Cc1cc(N2CCCC(O)C2)c(S(C)(=O)=O)cc1C(=O)N=C(N)N` (stereo not drawn), the half-maximal inhibitory concentration (IC50) is on record as 30 nM. The compound `Cc1cc(Sc2ccc(Cl)cc2)c(S(C)(=O)=O)cc1C(=O)N=C(N)N` displayed an IC50 of 19 nM. Against the preceding compound, the IC50 is about 1.6-fold lower. `Cc1cc(-c2cc(C(F)(F)F)cc(C(F)(F)F)c2)c(S(C)(=O)=O)cc1C(=O)N=C(N)N`: the IC50 worked out at 2800 nM. For `Cc1ccc(-c2cc(C)c(C(=O)N=C(N)N)cc2S(C)(=O)=O)cc1`, the IC50 amounted to 25 nM. In the case of `CS(=O)(=O)c1cc(C(=O)N=C(N)N)ccc1N1CCCCC1`, the 50% inhibitory concentration (IC50) was 130 nM. This IC50 is about 5.2-fold higher than that of the compound before. Regarding `Cc1c(C(=O)N=C(N)N)ccc(Oc2cccnc2)c1S(C)(=O)=O`, the IC50 came out at 2200 nM. Compound `CS(=O)(=O)c1cc(C(=O)N=C(N)N)c(N)cc1Cl` displayed a half-maximal inhibitory concentration (IC50) of 130 nM.

With `Cc1cc(Oc2cccc(Cl)c2)c(S(C)(=O)=O)cc1C(=O)N=C(N)N`, the concentration for half-maximal inhibition (IC50) turned out to be 21 nM. Regarding `CCc1cc(-n2ccc(=O)cc2)c(S(C)(=O)=O)cc1C(=O)N=C(N)N`, the half-maximal inhibitory concentration (IC50) is recorded as 930 nM. With `Cc1cc(Nc2ccccn2)c(S(C)(=O)=O)cc1C(=O)N=C(N)N`, the IC50 worked out at 9.2 nM. `CS(=O)(=O)c1cc(C(=O)N=C(N)N)ccc1Br` returned an IC50 of 180 nM. This IC50 is about 20-fold higher than that of the compound before. `CS(=O)(=O)c1cc(C(=O)N=C(N)N)ccc1Cl` came in with an IC50 of 380 nM.

As to `Cc1cc(SC(C)(C)C)c(S(C)(=O)=O)cc1C(=O)N=C(N)N`, the IC50 is on record as 22 nM. Compound `COc1cc(N2CCC(N)CC2)c(S(C)(=O)=O)cc1C(=O)N=C(N)N` yielded an IC50 of 73 nM. On the same count and under the same terms, under `Cc1cc(-n2ccnc2C)c(S(C)(=O)=O)cc1C(=O)N=C(N)N` stands 29 nM; under `CS(=O)(=O)c1cc(C(=O)N=C(N)N)c(Cl)cc1-n1ccnc1`, 130 nM. Still for that read-out and setting: under `Cc1c(C(=O)N=C(N)N)cc(S(C)(=O)=O)c(-n2ccnc2)c1C` stands 290 nM; under `Cc1cc(-c2cc(Cl)cc(Cl)c2)c(S(C)(=O)=O)cc1C(=O)N=C(N)N`, 130 nM. On to `Cc1cc(-c2ccc(F)cc2)c(S(C)(=O)=O)cc1C(=O)N=C(N)N`, for which the IC50 is listed as 36 nM. `Cc1cc(Nc2cccc(Cl)c2)c(S(C)(=O)=O)cc1C(=O)N=C(N)N` gave an IC50 of 33 nM. This IC50 and that of the compound before are within 1.5-fold of each other. On the same count and under the same terms, under `Cc1c(C(=O)N=C(N)N)cc(S(C)(=O)=O)c(Oc2cccnc2)c1C` stands 23 nM; under `CCc1cc(N2CCC(O)CC2)c(S(C)(=O)=O)cc1C(=O)N=C(N)N`, 41 nM; under `CS(=O)(=O)c1cc(C(=O)N=C(N)N)c(N2CCCCC2)cc1N1CCCCC1`, 1000 nM. With `Cc1cc(C#N)c(S(C)(=O)=O)cc1C(=O)N=C(N)N`, the concentration for half-maximal inhibition (IC50) worked out at 70 nM. Regarding `Cc1cc(C(F)(F)F)c(S(C)(=O)=O)cc1C(=O)N=C(N)N`, the IC50 is on record as 37 nM. In turn, `CCN(CC)Cc1cc(Br)c(S(C)(=O)=O)cc1C(=O)N=C(N)N` yielded an IC50 of 9500 nM. This IC50 is about 260-fold higher than that of the compound before. Compound `Cc1cc(N)c(S(C)(=O)=O)cc1C(=O)N=C(N)N` registered an IC50 of 16 nM. This IC50 lies about 590-fold lower than the previous one. As for `CCc1cc(N2CCCCC2)c(S(C)(=O)=O)cc1C(=O)N=C(N)N`, the IC50 is listed as 25 nM.

`Cc1c(C(=O)N=C(N)N)cc(S(C)(=O)=O)c(C)c1C` came in with a concentration for half-maximal inhibition (IC50) of 55 nM. `Cc1cc(Oc2ccccc2)c(S(C)(=O)=O)cc1C(=O)N=C(N)N` yielded an IC50 of 10 nM. For the compound `CS(=O)(=O)c1cc(C(=O)N=C(N)N)ccc1N1CCC(N)CC1`, the IC50 was 160 nM. `Cc1cc(F)c(S(C)(=O)=O)cc1C(=O)N=C(N)N` registered an IC50 of 44 nM. `Cc1cc(Br)c(C(=O)N=C(N)N)cc1S(C)(=O)=O` showed a concentration for half-maximal inhibition (IC50) of 70 nM.

As to `Cc1cc(-c2ccccc2)c(S(C)(=O)=O)cc1C(=O)N=C(N)N`, the IC50 came out at 19 nM. This IC50 lies about 3.7-fold lower than the previous one. In the case of `CS(=O)(=O)c1cc(C(=O)N=C(N)N)ccc1-n1ccnc1`, the IC50 is 150 nM. The same measure, in the same setting: to `Cc1cc(OC2CCCC2)c(S(C)(=O)=O)cc1C(=O)N=C(N)N` belongs 27 nM; to `Cc1cc(C)c(S(C)(=O)=O)cc1C(=O)N=C(N)N`, 11 nM; to `Cc1c(C(=O)N=C(N)N)cc(S(C)(=O)=O)c(C#N)c1C`, 370 nM. Still for that read-out and setting: to `CCc1cc(Br)c(S(C)(=O)=O)cc1C(=O)N=C(N)N` belongs 41 nM; to `Cc1cc(Sc2ccccc2)c(S(C)(=O)=O)cc1C(=O)N=C(N)N`, 14 nM; to `CS(=O)(=O)c1cc(C(=O)N=C(N)N)c(Cl)cc1N1CCCC(O)C1` (stereo not drawn), 60 nM.

As for `Cc1cc(-n2ccnc2)c(S(C)(=O)=O)cc1C(=O)N=C(N)N`, the IC50 is 23 nM.
